Calls of active or inactive are those of the source.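 Rule for the calls, unless noted: active = viability at or under a set limit in both replicates, limit being median viability minus 3 SD (cut at about 48% in these data, passing the limit was not always enough); inconclusive = at or under the limit in just one replicate; inactive = at or above the limit in both replicates.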

Experiment [1] can be described thus: HUVEC growth inhibition – cell-based, human, primary screen (AID 575;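 active = viability at or below 30% in both replicate assays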;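 note: 100% = median of untreated cell wells with 0.1% DMSO on each plate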). The settings on record: HUVEC proliferation, CellTiter-Glo luminescence, 72 h; at 10 µM; stronger effect = lower value. An outline of the steps:
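Assay system: primary human umbilical vein endothelial cells / Buffer or medium: endothelial basal medium with 2% FBS plus growth supplements / Compound dosing: one dose, 10 µM final, 0.1% DMSO / Timing: 72 h treatment at 37 °C / Signal: CTG luminescence / Benchmarks: 32 DMSO-only cell-control wells (high), 32 MePR drug-control wells (low) per plate / Plate: collagen-coated 384-well format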

The nature of experiment [2]: H69AR cell proliferation blockers – human, duplicate replicates, primary screen (AID 580).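 Note: 100% = mean luminescence of untreated wells and 0% = no signal.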 To be noted: H69AR lung tumor cells viability, ATP luminescence, 72 h; at 10 µM; stronger effect = lower value.
The nature of experiment [3]: MRP1 drug-resistance reversers in H69AR cells – cell-based, doxorubicin co-treatment, pilot screen (AID 601;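 active = viability loss from added drug above about 55%, and viability with drug at most 40%, in both replicates, limit read from the data, passing the limit was not always enough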). The settings on record: CellTiter-Glo, 72 h, at 10 µM; for differential viability (reversal): stronger effect = higher value.
Experiment [4] can be described thus: yeast transport mutant growth inhibition pilot in 384-well plates, post-Golgi transport modulator project (AID 636; in the data active = inhibition above about 31%). The settings on record: absorbance 615 nm, about 18 h, stronger effect = higher value.
Experiment [5] can be described thus: growth suppression of yeast trafficking mutant, preliminary HTS, modulators of trafficking downstream of Golgi apparatus project, 1536-format plate, OD 615 nm (AID 637; in the data active = inhibition above about 30%). To be noted: yeast transport mutant growth, absorbance 615 nm, 18 h; stronger effect = higher value.
Setting [6] is: H69AR cells + 2 uM doxorubicin, measured here: viability with 2 uM doxorubicin, stronger effect = lower value.
The mark [7] stands for this setting: H69AR cells, compound alone cytotoxicity.

In the case of `Cc1ccc(NC(=O)c2ccco2)c(NC(=O)c2cccs2)c1`, the viability in experiment [1] is 92% (inactive); in experiment [2] it was 88.8% (inactive); in experiment [3] (setting [6]), 89.9%; in experiment [3] (setting [7]), 88.8%. For the same molecule, the differential viability (reversal) in experiment [3] (H69AR cells + 2 uM doxorubicin) was -1.08% (inactive). For the same molecule, the inhibition in experiment [4] is -3.73% (inactive); in experiment [5], 8.57% (inactive).
As to `CCSc1nnc(NC(=O)c2cc(C)oc2C)s1`, the viability in experiment [1] was 85% (inactive); in experiment [2] it was 99.7% (inactive); in experiment [3] (setting [6]), 87.1%; in experiment [3] (setting [7]) it was 99.7%. Further, the differential viability (reversal) in experiment [3] (H69AR cells + 2 uM doxorubicin) is 12.6% (inactive). Besides, the figures for the inhibition in experiment [4] and in experiment [5] were -3.55% (inactive) and 3.33% (inactive), respectively.
For `O=C(c1noc2c1CCc1ccccc1-2)N1CCOCC1`, the viability was 95.6% (inactive) in experiment [1], 96.4% (inactive) in experiment [2], 90.3% in experiment [3] (setting [6]) and 96.4% in experiment [3] (setting [7]). For the same molecule, the differential viability (reversal) in experiment [3] (H69AR cells + 2 uM doxorubicin) is 6.12% (inactive). Besides, the results for the inhibition in experiment [4] and in experiment [5] were -0.13% (inactive) and -2.86% (inactive), respectively.
As to `O=C1c2ccccc2C(=O)N1CCC(=O)N1CCc2ccccc21`, the viability in experiment [1] was 101% (inactive); in experiment [2] it was 87.3% (inactive); in experiment [3] (setting [6]) it was 92.7%; in experiment [3] (setting [7]) it was 87.3%. The differential viability (reversal) in experiment [3] (H69AR cells + 2 uM doxorubicin) was -5.43% (inactive). The inhibition is -4.53% (inactive) in experiment [4] and 5.08% (inactive) in experiment [5].
For `CCOC(=O)C1CCN(C(=O)c2c(-c3c(Cl)cccc3Cl)noc2C)CC1`, the viability is 95.8% (inactive) in experiment [1], 84.8% (inactive) in experiment [2], 91.1% in experiment [3] (setting [6]) and 84.8% in experiment [3] (setting [7]). In experiment [3] (H69AR cells + 2 uM doxorubicin), the differential viability (reversal) is -6.21% (inactive). The inhibition in experiment [4] was -2.73% (inactive); in experiment [5] it was -9.68% (inactive).
On to `CC(=O)c1cc(-c2ccccc2)n(CC(=O)N2CCN(C3CCCC3)CC2)c1C`, for which the viability in experiment [1] is 98.7% (inactive); in experiment [2], 80.5% (inactive); in experiment [3] (setting [6]) it was 80.6%; in experiment [3] (setting [7]) it was 80.5%. In addition, the differential viability (reversal) in experiment [3] (H69AR cells + 2 uM doxorubicin) is -0.095% (inactive). Further, the results for the inhibition in experiment [4] and in experiment [5] were -5.58% (inactive) and 0.95% (inactive), respectively.
`CCOC(=O)CSC1=C(C#N)C(c2ccc(C)cc2)C(C(=O)OC)C(=O)N1` (stereo not given): the viability in experiment [1] is 81.7% (inactive); in experiment [2], 91.1% (inactive); in experiment [3] (setting [6]), 89.6%; in experiment [3] (setting [7]), 91.1%. The differential viability (reversal) in experiment [3] (H69AR cells + 2 uM doxorubicin) was 1.55% (inactive). Further, the figures for the inhibition in experiment [4] and in experiment [5] were -1.2% (inactive) and -5.56% (inactive), respectively.
In the case of `CCOC(=O)N1CCN(C(=O)Nc2ccc3oc(C)nc3c2)CC1`, the viability in experiment [1] was 98.2% (inactive); in experiment [2], 93.2% (inactive); in experiment [3] (setting [6]), 94.1%; in experiment [3] (setting [7]), 93.2%. Moreover, the differential viability (reversal) in experiment [3] (H69AR cells + 2 uM doxorubicin) is -0.96% (inactive). Besides, the inhibition in experiment [4] was -2.63% (inactive); in experiment [5] it was 0% (inactive).
For `COCCn1nnnc1C(C(C)C)N(Cc1cccnc1)Cc1ccccc1Cl` (stereo not given), the viability in experiment [1] was 96.4% (inactive); in experiment [2], 83.8% (inactive); in experiment [3] (setting [6]), 49%; in experiment [3] (setting [7]), 83.8%. In experiment [3] (H69AR cells + 2 uM doxorubicin), the differential viability (reversal) was 34.7% (inactive). The inhibition in experiment [4] was -2.34% (inactive); in experiment [5], 2.06% (inactive).
`CCOC(=O)C1CCN(C(=O)Nc2ccc(Cl)cc2Cl)CC1`: the viability in experiment [1] is 100% (inactive); in experiment [2], 104% (inactive); in experiment [3] (setting [6]) it was 84.1%; in experiment [3] (setting [7]), 104%. In experiment [3] (H69AR cells + 2 uM doxorubicin), the differential viability (reversal) was 19.9% (inactive). The inhibition in experiment [4] is -4.61% (inactive); in experiment [5], 3.65% (inactive).
`COc1cccc(C(=O)Nc2cc(NC(=O)c3ccco3)ccc2OC)c1`: the viability is 69.1% (inactive) in experiment [1], 80.6% (inactive) in experiment [2], 77.8% in experiment [3] (setting [6]) and 80.6% in experiment [3] (setting [7]). Also, the differential viability (reversal) in experiment [3] (H69AR cells + 2 uM doxorubicin) is 2.75% (inactive). Moreover, the inhibition in experiment [4] is -3.64% (inactive); in experiment [5] it was -2.22% (inactive).
For `Cc1cccc(NCc2ccccc2O)c1`, the viability was 76.1% (inactive) in experiment [1], 94.6% (inactive) in experiment [2], 89.2% in experiment [3] (setting [6]) and 94.6% in experiment [3] (setting [7]). Besides, the differential viability (reversal) in experiment [3] (H69AR cells + 2 uM doxorubicin) was 5.33% (inactive). Besides, the inhibition is -0.13% (inactive) in experiment [4] and -5.87% (inactive) in experiment [5].
Regarding `COc1ccc(N(CC(=O)Nc2ccc(F)c(Cl)c2)S(=O)(=O)c2c(C)noc2C)cc1`, the viability in experiment [1] was 93.8% (inactive); in experiment [2] it was 81.5% (inactive); in experiment [3] (setting [6]), 89.3%; in experiment [3] (setting [7]), 81.5%. In addition, in experiment [3] (H69AR cells + 2 uM doxorubicin), the differential viability (reversal) is -7.84% (inactive). For the same molecule, the results for the inhibition in experiment [4] and in experiment [5] were -1.07% (inactive) and -6.83% (inactive), respectively.
Turning to `CCCOc1cccc(C(=O)N(Cc2ccco2)C2CCS(=O)(=O)C2)c1` (stereo not given), the viability is 98% (inactive) in experiment [1], 90.5% (inactive) in experiment [2], 89.8% in experiment [3] (setting [6]) and 90.5% in experiment [3] (setting [7]). The differential viability (reversal) in experiment [3] (H69AR cells + 2 uM doxorubicin) is 0.72% (inactive). For the same molecule, the inhibition was -3.6% (inactive) in experiment [4] and -7.94% (inactive) in experiment [5].
As for `O=C1c2ccccc2C(=O)N1CCCCN1CCN(CCCCN2C(=O)c3ccccc3C2=O)CC1`, the viability in experiment [1] was 93% (inactive); in experiment [2], 97.5% (inactive); in experiment [3] (setting [6]), 84.8%; in experiment [3] (setting [7]) it was 97.5%. Further, the differential viability (reversal) in experiment [3] (H69AR cells + 2 uM doxorubicin) was 12.7% (inactive). For the same molecule, the figures for the inhibition in experiment [4] and in experiment [5] were -7.33% (inactive) and 6.98% (inactive), respectively.
Take `Cc1cc(C(=O)N2CCN(C(c3ccccc3)c3ccccc3)CC2)no1`: the viability in experiment [1] is 121% (inactive); in experiment [2] it was 89.1% (inactive); in experiment [3] (setting [6]), 85.7%; in experiment [3] (setting [7]), 89.1%. The differential viability (reversal) in experiment [3] (H69AR cells + 2 uM doxorubicin) was 3.42% (inactive). The inhibition was -6.18% (inactive) in experiment [4] and 0.16% (inactive) in experiment [5].
Regarding `CSc1ccccc1NC(=O)CN(Cc1ccccc1)S(C)(=O)=O`, the viability in experiment [1] is 82.7% (inactive); in experiment [2], 93.1% (inactive); in experiment [3] (setting [6]) it was 85.2%; in experiment [3] (setting [7]), 93.1%. Also, the differential viability (reversal) in experiment [3] (H69AR cells + 2 uM doxorubicin) was 7.95% (inactive). Besides, the inhibition was -0.78% (inactive) in experiment [4] and 10.6% (inactive) in experiment [5].
Regarding `COc1ccccc1C1(CC(=O)N2CCOCC2)CCOC(C(C)C)C1` (stereo not given), the viability is 72.7% (inactive) in experiment [1], 88.8% (inactive) in experiment [2], 91% in experiment [3] (setting [6]) and 88.8% in experiment [3] (setting [7]). Also, the differential viability (reversal) in experiment [3] (H69AR cells + 2 uM doxorubicin) was -2.17% (inactive). Also, the inhibition is -5.47% (inactive) in experiment [4] and -6.03% (inactive) in experiment [5].
Turning to `O=C(Nc1nc(-c2ccc(S(=O)(=O)N3CCCCCC3)cc2)cs1)c1cccs1`, the viability in experiment [1] is 73.6% (inactive); in experiment [2], 64.6% (inactive); in experiment [3] (setting [6]), 69.2%; in experiment [3] (setting [7]), 64.6%. Moreover, the differential viability (reversal) in experiment [3] (H69AR cells + 2 uM doxorubicin) was -4.63% (inactive). Besides, the inhibition in experiment [4] was -6.62% (inactive); in experiment [5] it was -3.81% (inactive).
Take `CCOc1ccccc1-n1c(SCC(=O)NC(C)CC)nnc1-c1ccoc1C` (stereo not given): the viability in experiment [1] was 82.5% (inactive); in experiment [2] it was 88.7% (inactive); in experiment [3] (setting [6]), 79.6%; in experiment [3] (setting [7]), 88.7%. Also, the differential viability (reversal) in experiment [3] (H69AR cells + 2 uM doxorubicin) was 9.12% (inactive). For the same molecule, the inhibition was -6% (inactive) in experiment [4] and -1.75% (inactive) in experiment [5].

(Values after PubChem BioAssay.)
